pIC50: −log10 of the molar value.
Columns and labels:
[1] = target: T1, Sex hormone-binding globulin (Homo sapiens) (UniProt P04278); assay: In vitro inhibition of [3H]DHT binding to human sex hormone-binding globulin (SHBG); parameters: concentration or dose not given beside the values
T1 sequence (whole entry): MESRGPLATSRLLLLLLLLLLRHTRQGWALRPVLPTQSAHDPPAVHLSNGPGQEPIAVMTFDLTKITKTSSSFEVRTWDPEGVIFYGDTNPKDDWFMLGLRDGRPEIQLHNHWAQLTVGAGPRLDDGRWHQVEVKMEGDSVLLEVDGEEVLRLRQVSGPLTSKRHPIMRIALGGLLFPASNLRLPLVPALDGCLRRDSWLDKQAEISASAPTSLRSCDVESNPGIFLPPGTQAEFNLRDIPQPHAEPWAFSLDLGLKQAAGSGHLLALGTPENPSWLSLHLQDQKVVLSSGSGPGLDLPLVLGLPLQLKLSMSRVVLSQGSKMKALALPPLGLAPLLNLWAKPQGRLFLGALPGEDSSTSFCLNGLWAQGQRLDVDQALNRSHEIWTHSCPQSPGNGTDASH
How it was run: (§1)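 Human pregnancy serum diluted 1:200 (about 1 nM SHBG), stripped of endogenous steroid with dextran-coated charcoal, mixed with [3H]DHT at 10 nM. Triplicate test compound added, incubated overnight at room temperature. Dextran-coated charcoal slurry then added for 10 min at 0°C and centrifuged to separate bound from free label. Bound label counted by scintillation and expressed relative to the no-competitor control.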

[2] = target: T1, Sex hormone-binding globulin (Homo sapiens); assay: Relative binding affinity towards human sex hormone-binding globulin (SHBG) compared to estradiol; how it was run: as §1
[3] = target: T1, Sex hormone-binding globulin (Homo sapiens); assay: Relative binding affinity for human sex hormone-binding globulin (SHBG) compared to testosterone; how it was run: as §1
[4] = target: T1, Sex hormone-binding globulin (Homo sapiens); assay: Association […] constant for human sex hormone-binding globulin (SHBG)
[5] = target: T2, Sex hormone-binding globulin (Homo sapiens, UniProt P04278); assay: Inhibitory concentration against [3H]-DHT binding to human sex hormone-binding globulin (SHBG); how it was run: as §1
T2 sequence (P04278 whole entry): T1 sequence (whole entry)

Row | Reduction [1] [%] | Structure (SMILES) | further results
1 | 42 | CC(=O)Oc1ccc2c(C)c(C[C@H](C)O)c(=O)oc2c1 | –
2 | 9 | C[C@H]1CC[C@@H]2[C@](C)(CO)[C@H](O)CC[C@@]2(C)[C@@]12C[C@@]1(COC(=O)C1)CO2 | –
3 | 2 | COc1cc(/C=C/C(=O)c2c(O)cc(C)oc2=O)ccc1O | –
4 | 0 | Cc1c(CC(=O)N[C@@H](C)C(=O)O)c(=O)oc2cc(O)ccc12 | –
5 | 5 | CC[C@@H](O)c1ccc(OC[C@H](O)CN2CCCCC2)c(OC)c1 | –
6 | 0 | O=C(Cc1ccc2cccnc2c1)c1ccc(O)cc1O | –
7 | 12 | COc1cc2c(cc1O)CCN(C[C@@H](O)CNCCO)[C@H]2C | –
8 | 11 | C[C@H]1CC[C@@H]2[C@](C)(CO)[C@H](O)CC[C@@]2(C)[C@]12CC[C@@]1(CCOC1)O2 | –
9 | 1 | Cc1cc(O)c(C(=O)/C=C/c2ccc(O)c([N+](=O)[O-])c2)c(=O)o1 | –
10 | 0 | C=C1CC[C@H]2[C@](C)(CO)[C@H](O)CC[C@@]2(C)[C@@H]1/C=C/C1=CCOC1=O | –
11 | 57 | O=C(/C=C/c1cccnc1)c1ccc(O)cc1 | –
12 | 10 | COC(=O)c1ccc(CC(=O)c2ccc(O)cc2O)o1 | –
13 | 46 | Cc1c(CCC(=O)O)c(=O)oc2c(C)c(O)ccc12 | –
14 | 0 | CC[C@H](NC(=O)Cc1c(C)c2ccc(O)cc2oc1=O)C(=O)O | –
15 | 27 | O=C1C=CC2=C3c4ccc(O)cc4OC[C@]3(O)CC2=C1 | –
16 | 6 | O=C1C=CC2=C3c4cc(O)c(O)cc4C[C@@]3(O)COC2=C1O | –
17 | 4 | CC(=O)c1c(O)c(C)c(O)c2c1OC1=CC(=O)[C@H](C(C)=O)C(=O)[C@]12C | –
18 | 2 | C[C@H]1CC[C@H]2[C@@](C)(CO)[C@@H](O)CC[C@]2(C)[C@@]12CC[C@](CO)(CC(=O)O)O2 | –
19 | 0 | C=C1CC[C@H]2[C@](C)(CO)[C@H](O)CC[C@@]2(C)[C@@H]1C/C=C1/C(=O)OC[C@@H]1O | –
20 | 0 | COC(=O)c1cc(CC(=O)c2ccc(O)cc2O)c(C)o1 | –
21 | 56 | CC1=C[C@@H](C)[C@@]2(CO)CO[C@@H](c3ccc(O)cc3)[C@@H]1[C@H]2C | relative binding affinity (RBA) [2]: 493; relative binding affinity (RBA) [3]: 125; Ka [4]: 130000 M⁻¹; pIC50 [5]: 3.90
22 | 7 | C=C1CC[C@H]2[C@](C)(CO)[C@H](O)CC[C@@]2(C)[C@@H]1C/C=C1/C(=O)OC[C@H]1O | –
23 | 84 | COc1cc([C@H]2OC[C@]3(CO)[C@H](C)[C@H]2C(C)=C[C@@H]3C)ccc1O | relative binding affinity (RBA) [2]: 2750; relative binding affinity (RBA) [3]: 696; Ka [4]: 730000 M⁻¹; pIC50 [5]: 4.65
24 | 6 | C[C@H]1CC[C@H]2[C@@](C)(CO)[C@H](O)CC[C@]2(C)[C@@]12CC[C@@](C)(CO)O2 | –
25 | 95 | O=C(Cc1ccc(O)cc1)c1ccc(O)cc1O | relative binding affinity (RBA) [2]: 4530; relative binding affinity (RBA) [3]: 1150; Ka [4]: 1.2e+06 M⁻¹; pIC50 [5]: 4.87
26 | 0 | O=C1C=CC2=N[C@@]34CCCC[C@@H]3[C@@H](c3ccc(O)cc3)C=C(c3ccccc3)N4C2=C1 | –

Row | Structure (SMILES) | Reduction [1] [%] | further results
27 | CN1CCc2cc(O)c(O)cc2[C@H]1Cc1ccc(O)c(O)c1 | 14 | –
28 | CC1(C)CC2(CC(C)(C)c3cc(O)c(O)cc32)c2cc(O)c(O)cc21 | 48 | –

— ChEMBL document CHEMBL1143630, “Successful in silico discovery of novel nonsteroidal ligands for human sex hormone binding globulin” (J Med Chem, 2005)
